Data: ChEMBL document CHEMBL1157663, “Acyclic nucleoside phosphonates with 5-azacytosine base moiety substituted in C-6 position” (Bioorg Med Chem, 2010)
In brackets after ≈: the same amount, converted by molar mass. Activity calls are given as the source filed them. The calls are words filed in the database; no cut-off is given here.

Legend:
Vero = assay: Cytostatic activity against african green monkey Vero cells; assay type: ADME, cell-based; details: chlorocebus sabaeus
[1] = Cytotoxicity against human CEM cells; assay type: cell-based; details: CEM (CCRF-CEM) cells
CCRF-CEM = assay: Cytostatic activity against human CEM cells; assay type: cell-based
Sindbis virus = assay: Antiviral activity against Sindbis virus infected in african green monkey Vero cells at 20 ug/ml; assay type: functional, organism-based
[2] = Cytotoxicity against african green monkey Vero cells; assay type: cell-based; details: chlorocebus sabaeus
[3] = Cytotoxicity against HEL cells; assay type: cell-based; details: human
HEL = assay: Cytostatic activity against HEL cells; assay type: ADME, cell-based; details: human
[4] = test system: Human immunodeficiency virus 2; assay: Antiviral activity against HIV2 infected in human CEM cells; assay type: functional, organism-based; details: CCRF-CEM
Method in brief: (§1)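 Retroviral assay (HIV-1, HIV-2) run in human T-lymphocyte CEM cells.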

[5] = test system: Human immunodeficiency virus 1; assay: Antiviral activity against HIV1 infected in human CEM cells; assay type: functional, organism-based; details: CCRF-CEM; method in brief: as §1
Human alphaherpesvirus 1 = assay: Antiviral activity against Herpes simplex virus 1 infected in HEL cells; assay type: functional, organism-based
Method in brief: (§2)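 DNA-virus assay run in human embryonic lung (HEL) cell cultures.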

Human alphaherpesvirus 2 = assay: Antiviral activity against Herpes simplex virus 2 infected in HEL cells; assay type: functional, organism-based; method in brief: as §2
Human alphaherpesvirus 3 = assay: Antiviral activity against Varicella zoster virus infected in HEL cells; assay type: functional, organism-based; details: Human alphaherpesvirus 3, HEL; method in brief: as §2
Human betaherpesvirus 6 = assay: Antiviral activity against Human herpesvirus 6; assay type: functional, organism-based
Human betaherpesvirus 5 = assay: Antiviral activity against Human cytomegalovirus infected in HEL cells; assay type: functional, organism-based; details: Human betaherpesvirus 5, HEL; method in brief: as §2
Cowpox virus = assay: Ratio of compound EC50 to HPMP-5-azaC EC50 for Cowpox virus infected in HEL cells; assay type: functional
Vaccinia virus = assay: Ratio of compound EC50 to HPMP-5-azaC EC50 for Vaccinia virus infected in HEL cells; assay type: functional, Orthopoxvirus vaccinia

SMILES | Activity (Vero) | CC50 [1] [µg/mL] | Activity (CCRF-CEM) | Activity (Sindbis virus) | CC50 [2] [µg/mL] | CC50 [3] [µg/mL] | Activity (HEL) | Activity [4] | Activity [5] | Activity (Human alphaherpesvirus 1) | Activity (Human alphaherpesvirus 2) | EC50 (Human alphaherpesvirus 3) [µg/mL] | EC50 (Human betaherpesvirus 6) [µg/mL] | EC50 (Human betaherpesvirus 5) [µg/mL] | EC50 (Human alphaherpesvirus 1; Human alphaherpesvirus 1, HEL) [µg/mL] | EC50 (Human alphaherpesvirus 2; Human alphaherpesvirus 2, HEL) [µg/mL] | Ratio EC50 (Cowpox virus) | Ratio EC50 (Vaccinia virus)
Cc1nc(N)n(C[C@@H](CO)OCP(=O)(O)OC(C)C)c(=O)n1 | Non-toxic | > 100 | Non-toxic | Active | > 100 | > 100 | Non-toxic | inactive | inactive | inactive | inactive | – | – | – | – | – | – | –
CCCCCCCCCCCCCCCCOCCOP1(=O)CO[C@@H](Cn2cnc(N)nc2=O)CO1 (stereo not given in full) | Non-toxic | > 100 | Non-toxic | – | > 100 | > 100 | Non-toxic | inactive | inactive | – | – | ≤ 0.0008 | 0.008 (≈ 0.0151 µM) | ≤ 0.00014 | 0.003 (≈ 0.00565 µM) | 0.003 (≈ 0.00565 µM) | – | –
CCCCc1nc(N)nc(=O)n1C[C@@H](CO)OCP(=O)(O)O | Non-toxic | > 100 | Non-toxic | – | > 100 | > 100 | Non-toxic | inactive | inactive | inactive | inactive | – | – | – | – | – | 50 | 50
Cc1nc(N)nc(=O)n1C[C@@H](CO)OCP(=O)(O)O | Non-toxic | > 100 | Non-toxic | – | > 100 | > 100 | Non-toxic | inactive | inactive | inactive | inactive | – | – | – | – | – | 50 | 50
Cc1nc(N)n(C[C@@H](CO)OCP(=O)(O)O)c(=O)n1 | Non-toxic | > 100 | Non-toxic | inactive | > 100 | > 100 | Non-toxic | inactive | inactive | inactive | inactive | – | – | – | – | – | – | –
CCCc1nc(N)nc(=O)n1C[C@@H](CO)OCP(=O)(O)O | Non-toxic | > 100 | Non-toxic | – | > 100 | > 100 | Non-toxic | inactive | inactive | inactive | inactive | – | – | – | – | – | 50 | 50
Nc1nc(-c2ccccc2)n(C[C@@H](CO)OCP(=O)(O)O)c(=O)n1 | Non-toxic | > 100 | Non-toxic | – | > 100 | > 100 | Non-toxic | inactive | inactive | inactive | inactive | – | – | – | – | – | 50 | 50
CCc1nc(N)nc(=O)n1C[C@@H](CO)OCP(=O)(O)O | Non-toxic | > 100 | Non-toxic | – | > 100 | > 100 | Non-toxic | inactive | inactive | inactive | inactive | – | – | – | – | – | 50 | 50
Nc1ncnc(=O)n1C[C@@H](CO)OCP(=O)(O)O | Non-toxic | > 100 | Non-toxic | – | > 100 | > 100 | Non-toxic | inactive | inactive | inactive | inactive | – | – | – | – | – | – | –
